Experimental data published in ChEMBL document CHEMBL2346548, “Design, synthesis, and structure-activity relationship studies of tryptanthrins as antitubercular agents” (J Nat Prod, 2013).
≈ marks a conversion by molar mass, not a printed value.

What was measured:
CYP2C19 = CYP2C19 (Homo sapiens, UniProt P33261); test: Inhibition of human recombinant CYP2C19 at 10 uM incubated for 60 mins at 37 degC using 3-cyano-7-ethoxycoumarin substrate; assay type: ADME; settings: recombinant CYP2C19, probe 3-cyano-7-ethoxycoumarin
CYP2C19, sequence (P33261 whole entry): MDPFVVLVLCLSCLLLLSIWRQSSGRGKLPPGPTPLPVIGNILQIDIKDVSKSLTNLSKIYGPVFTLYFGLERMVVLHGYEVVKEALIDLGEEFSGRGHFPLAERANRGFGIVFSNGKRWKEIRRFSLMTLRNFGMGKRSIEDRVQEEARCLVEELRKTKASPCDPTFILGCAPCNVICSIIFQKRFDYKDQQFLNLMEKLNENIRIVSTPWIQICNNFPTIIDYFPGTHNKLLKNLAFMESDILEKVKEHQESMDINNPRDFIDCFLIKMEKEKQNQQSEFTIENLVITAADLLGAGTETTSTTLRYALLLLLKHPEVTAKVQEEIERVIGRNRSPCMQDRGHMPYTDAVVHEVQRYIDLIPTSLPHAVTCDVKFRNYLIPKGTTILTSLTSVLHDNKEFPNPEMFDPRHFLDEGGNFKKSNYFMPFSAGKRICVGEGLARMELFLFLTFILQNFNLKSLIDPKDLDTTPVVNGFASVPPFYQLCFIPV

[1] = Aqueous solubility in PBS buffer at pH 7.4 by HPLC method; assay type: physicochemical
Summary of the method: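 Compound at 200 μM final in 2% DMSO in PBS pH 7.4, shaken 24 h at room temperature; quantified by HPLC with photodiode array detection at 230 nm; duplicate, mean reported.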

[2] = Solubility in simulated intestinal fluid at pH 7.6 by HPLC method; assay type: physicochemical
Summary of the method: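 Simulated intestinal fluid medium; each analogue 200 μM final in 2% DMSO, shaken 24 h at room temperature, then HPLC with photodiode array read at 230 nm; duplicate, means given.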

CYP2C9 = CYP2C9 (Homo sapiens, UniProt P11712); test: Inhibition of human recombinant CYP2C9 at 10 uM incubated for 80 mins at 37 degC using 7-methoxy-4-trifluoromethylcoumarin substrate; assay type: ADME; settings: recombinant CYP2C9, probe 7-methoxy-4-trifluoromethylcoumarin
CYP2C9, sequence (P11712 whole entry): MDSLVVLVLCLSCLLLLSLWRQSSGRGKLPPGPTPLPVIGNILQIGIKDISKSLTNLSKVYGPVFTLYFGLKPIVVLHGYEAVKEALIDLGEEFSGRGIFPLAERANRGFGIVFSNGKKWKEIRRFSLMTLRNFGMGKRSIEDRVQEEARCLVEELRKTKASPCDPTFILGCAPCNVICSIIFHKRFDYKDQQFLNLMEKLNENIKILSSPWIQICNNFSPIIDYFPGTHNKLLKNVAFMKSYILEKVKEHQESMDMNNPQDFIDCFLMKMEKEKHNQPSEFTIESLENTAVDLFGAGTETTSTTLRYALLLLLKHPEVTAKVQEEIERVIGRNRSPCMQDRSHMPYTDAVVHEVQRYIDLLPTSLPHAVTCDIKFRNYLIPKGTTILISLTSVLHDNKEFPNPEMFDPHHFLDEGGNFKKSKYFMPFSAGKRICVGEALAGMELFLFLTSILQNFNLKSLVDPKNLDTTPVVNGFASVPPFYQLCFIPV

[3] = Half life in male rat at 56 mg/kg, po; assay type: ADME, organism-based; design: dose 56 mg/kg, route oral; settings: in vivo
[4] = Protein binding in human plasma at 10 uM incubated for 8 hrs at 37 degC by equilibrium dialysis method; assay type: ADME, cell-free; settings: read-out: PPB (converted)
Summary of the method: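 Equilibrium dialysis: 10 μM compound in 1% DMSO in human plasma vs 0.05 M phosphate buffer pH 7.5 across 12–14 K cutoff membrane, at least 8 h at 37 °C; HPLC-photodiode detection at 230 nm; duplicate means.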

[5] = test system: Mycobacterium tuberculosis; test: Antitubercular activity against Mycobacterium tuberculosis H37Rv incubated at 37 degC for 7 days by microplate alamar blue assay; assay type: functional; settings: for MIC: Mycobacterium tuberculosis, H37Rv, 168 h
Summary of the method: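 Mtb H37Rv was grown in 7H9 broth with glycerol, Casitone, 10% OADC and 0.05% Tween 80 to OD600 0.4. Compounds were 2-fold serially diluted from DMSO stocks in 7H9, and wells were inoculated at 2 × 10⁵ CFU/mL. After 7 days at 37 °C, Alamar Blue was added and read after a further 24 h. MIC was the lowest concentration preventing the blue-to-pink change.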

[6] = Permeability across basolateral to apical side in human Caco2 cells incubated for 1 hr at 37 degC by HPLC-MS/MS method; assay type: ADME, cell-based; settings: Caco-2
[7] = Distribution coefficient, log D of the compound between n-octanol and PBS buffer at pH 7.4 incubated for 1 hr by shake flask method; assay type: physicochemical
Summary of the method: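 Partition between n-octanol and PBS pH 7.4 after 1 h shaking at room temperature; phases analysed by HPLC with photodiode detection; logD = log10 of organic/aqueous amount.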

[8] = Efflux ratio in human Caco2 cells incubated for 1 hr at 37 degC by HPLC-MS/MS method; assay type: ADME, cell-based; settings: Caco-2
[9] = test system: Mycobacterium tuberculosis; test: Antitubercular activity against Mycobacterium tuberculosis H37Rv incubated at 37 degC for 14 days in presence of 40% human serum by microplate alamar blue assay; assay type: functional; settings: 336 h
Summary of the method: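 This is the MABA run in 7H9 broth containing 40% human serum. Compounds were 2-fold serially diluted, and wells were inoculated with H37Rv at 2 × 10⁵ CFU/mL. Incubation was at 37 °C for 14 days, then Alamar Blue was added. MIC was the lowest concentration preventing the blue-to-pink colour change.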

Vero = test: Cytotoxicity against african green monkey Vero cells; assay type: cell-based, Chlorocebus sabaeus; settings: Chlorocebus sabaeus, Vero; read-out: IC50
[10] = Metabolic stability in human liver microsomes assessed as parent compound remaining at 1 uM incubated for 1 hr by HPLC-MS/MS method; assay type: ADME, Microsome; settings: read-out: Stability
Summary of the method: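 Pooled mixed-gender human liver microsomes (0.3 mg/mL protein), 1 μM compound with NADP-regenerating system in phosphate buffer pH 7.4, 1 h at 37 °C; parent measured at start and end by HPLC-MS/MS; duplicate means.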

[11] = Half life in female rat at 56 mg/kg, po; assay type: ADME, organism-based; design: dose 56 mg/kg, route oral; settings: in vivo
[12] = Permeability across apical to basolateral side in human Caco2 cells incubated for 1 hr at 37 degC by HPLC-MS/MS method; assay type: ADME, cell-based; settings: Caco-2
Summary of the method: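 TC7 (Caco-2 subclone) monolayer; 10 μM compound in 1% DMSO in HBSS-MES pH 6.5 on apical donor side, basolateral receiver pH 7.4; shaken 1 h at 37 °C; receiver sampled, HPLC-MS/MS; duplicate means.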

CYP3A4 = CYP3A4 (Homo sapiens, UniProt P08684); test: Inhibition of human recombinant CYP3A4 at 10 uM incubated for 30 mins at 37 degC using 7-benzyloxy-4-(trifluoromethyl)coumarin substrate; assay type: ADME; settings: recombinant CYP3A4, probe 7-benzyloxy-4-(trifluoromethyl)coumarin
CYP3A4, sequence (P08684 whole entry): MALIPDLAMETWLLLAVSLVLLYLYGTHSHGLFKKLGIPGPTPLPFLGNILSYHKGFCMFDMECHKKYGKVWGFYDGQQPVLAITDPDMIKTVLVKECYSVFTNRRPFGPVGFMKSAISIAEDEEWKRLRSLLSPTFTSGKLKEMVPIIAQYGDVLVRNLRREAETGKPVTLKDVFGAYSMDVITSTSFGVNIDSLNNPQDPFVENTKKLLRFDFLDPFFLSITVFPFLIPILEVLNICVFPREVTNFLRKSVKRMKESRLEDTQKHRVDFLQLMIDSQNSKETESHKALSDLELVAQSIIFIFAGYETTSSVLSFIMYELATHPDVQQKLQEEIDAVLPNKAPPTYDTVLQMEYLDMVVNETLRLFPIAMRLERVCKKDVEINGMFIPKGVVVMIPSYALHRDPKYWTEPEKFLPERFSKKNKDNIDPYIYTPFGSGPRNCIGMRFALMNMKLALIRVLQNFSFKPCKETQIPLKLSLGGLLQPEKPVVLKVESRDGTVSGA

[13] = Solubility in simulated gastric fluid at pH 1.5 by HPLC method; assay type: physicochemical
Summary of the method: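 Compound at 200 μM final in 2% DMSO in simulated gastric fluid, shaken 24 h at room temperature; HPLC-photodiode array detection at 230 nm; duplicate means.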

[14] = test system: Mycobacterium tuberculosis; test: Antitubercular activity against non-replicating Mycobacterium tuberculosis H37Rv incubated for 10 days by LORA method; assay type: functional; settings: 240 h
Summary of the method: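 H37Rv carrying pFCA-luxAB was adapted to low oxygen by gradual self-depletion in a sealed, slowly stirred flask. It was then exposed to compounds for 10 days under anaerobic conditions. Cultures recovered for 28 h in ambient oxygen before n-decanal substrate was added and luminescence read. MIC was the lowest concentration giving a 90% reduction in luminescence versus untreated controls.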

[15] = PBS buffer, read-out: solubility

SMILES | inhibition at 1 h, 10 µM (CYP2C19) [%] | solubility ([1]; buffer) [µM] | solubility [2] [µM] | inhibition at 80 min, 10 µM (CYP2C9) [%] | half-life [3] [h] | fraction unbound at 8 h, 10 µM [4] | MBC90 [5] [µg/mL] | MIC [5] [µg/mL] | Papp B→A at 1 h [6] [×10⁻⁶ cm/s] | logD at 1 h [7] | efflux ratio at 1 h [8] | MIC [9] [µg/mL] | IC50 (Vero) [µg/mL] | remaining at 1 h, 1 µM [10] [%] | half-life [11] [h] | Papp A→B at 1 h [12] [×10⁻⁶ cm/s] | inhibition at 0.5 h, 10 µM (CYP3A4) [%] | solubility [13] [µM] | solubility [1, 15] [µM] | MIC90 [14] [µg/mL]
O=C1c2ccccc2-n2c1nc1ccccc1c2=O [TRYPTANTHRIN] | 9 | 5.4 (≈ 1.34 µg/mL) | 12.9 (≈ 3.2 µg/mL) | 25 | 5.6 | 0.041 | 1 (≈ 4.03 µM) | 1 (≈ 4.03 µM) | 22.5 | 2.29 | > 1 | 1 | > 8 | 15 | 4.35 | 60.1 | 12 | 11.7 (≈ 2.9 µg/mL) | – | –
O=C1c2cc(Br)ccc2-n2c1nc1ccncc1c2=O | 16 | – | 34.4 (≈ 11.3 µg/mL) | 10 | – | – | 0.25 (≈ 0.762 µM) | 1 (≈ 3.05 µM) | – | 1.6 | – | 0.5 | > 50 | 96 | – | – | 14 | 45 (≈ 14.8 µg/mL) | 35.4 (≈ 11.6 µg/mL) | > 50
CCOC(=O)c1ccc2c(c1)C(=O)c1nc3ccccc3c(=O)n1-2 | 10 | – | 11.1 (≈ 3.56 µg/mL) | 38 | – | 0.016 | – | 0.5 (≈ 1.56 µM) | 0.8 | 2.94 | – | 1 | > 16 | 0 | – | 4.2 | 5 | 1.5 (≈ 0.48 µg/mL) | 3.8 (≈ 1.22 µg/mL) | –
O=C1c2ccc(Cl)cc2-n2c1nc1ccccc1c2=O | 4 | – | 20.3 (≈ 5.74 µg/mL) | 25 | – | 0.01 | 0.5 (≈ 1.77 µM) | 0.25 (≈ 0.884 µM) | 0.1 | 2.45 | – | 0.5 | > 50 | 27 | – | 0.4 | 7 | 71.9 (≈ 20.3 µg/mL) | – | > 50
O=C1c2ccccc2-n2c1nc1ccc(Br)cc1c2=O | 10 | – | 49.4 (≈ 16.2 µg/mL) | 20 | – | – | 0.5 (≈ 1.53 µM) | 0.25 (≈ 0.764 µM) | – | 1.69 | – | 0.5 | > 50 | – | – | – | 10 | – | – | > 50
O=C1c2cc(Cl)ccc2-n2c1nc1ncccc1c2=O | 67 | – | 18.9 (≈ 5.36 µg/mL) | 54 | – | 0.051 | 0.25 (≈ 0.881 µM) | 0.125 (≈ 0.441 µM) | 44 | 1.77 | > 1 | 0.125 | 5.4 (≈ 19 µM) | 96 | – | 73.8 | 62 | 6 (≈ 1.7 µg/mL) | 8 (≈ 2.27 µg/mL) | 1.4 (≈ 4.94 µM)
O=C1c2cc(Cl)ccc2-n2c1nc1ccccc1c2=O | 13 | – | 16.7 (≈ 4.72 µg/mL) | 38 | – | – | 0.125 (≈ 0.442 µM) | 0.125 (≈ 0.442 µM) | – | 2.76 | – | 0.25 | > 50 | – | – | – | 10 | 26.8 (≈ 7.58 µg/mL) | 3.3 (≈ 0.933 µg/mL) | > 50
